The source made the active and inactive calls. The calls are words filed in the database; no cut-off is given here.

For assay [1], the system named is INS-1E. In words: (§1) Increase in glucose-stimulated insulin secretion in rat INS-1E cells at 1 uM after 60 mins in presence of 16.7 mM glucose. The class given is functional. Summed up: (§2)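 INS-1E cells were pre-cultured 72 h, then preincubated 15 min in M-KRB (pH 7.4, 1% BSA). They were exposed for 60 min at 37 °C to test agent diluted from a 10−3 M DMSO stock to final 10−12–10−6 M in M-KRB with 16.7 mM glucose, with DMSO equalized across solutions. Insulin in the supernatant was measured by RIA (anti-insulin antibody, 125I-insulin tracer, rat insulin standard), and cell protein by Bradford. Mean ± SEM is reported against the 16.7 mM glucose control.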

A short description of assay [2]: Increase in glucose-stimulated insulin secretion in rat INS-1E cells at 10^-10 M after 60 mins in presence of 16.7 mM glucose. The assay is classed as functional. Summed up:
as §2

Assay [3] can be described thus: Increase in glucose-stimulated insulin secretion in rat INS-1E cells at 10^-8 M after 60 mins in presence of 16.7 mM glucose. The class given is functional. Summed up:
as §2

Assay [4] is described as follows: as §1. The class given is functional. Summed up: as §2
Assay [5] is described as follows: Increase in glucose-stimulated insulin secretion in rat INS-1E cells at 10^-8 M after 72 hrs in presence of 16.7 mM glucose. The class given is functional. Summed up:
(§3)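 INS-1E cells were seeded and grown 72 h at 37 °C in growth medium containing test agent at final 10−12, 10−10 or 10−8 M, with DMSO equalized. After a 15 min preincubation in M-KRB, cells were stimulated 60 min with M-KRB at 3.3 or 16.7 mM glucose. Supernatant insulin was measured by RIA. Mean ± SEM is compared with the control at the matching glucose level.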

Assay [6] in a line: Increase in glucose-stimulated insulin secretion in rat INS-1E cells at 10^-10 M after 72 hrs in presence of 16.7 mM glucose. The assay is classed as functional. Summed up:
as §3

The nature of assay [7]: Increase in glucose-stimulated insulin secretion in rat INS-1E cells at 10^-8 M after 72 hrs in presence of 3.3 mM glucose. The assay is classed as functional. Summed up: as §3
Assay [8] can be described thus: Increase in deoxy-D-glucose 2-[1.2-3H(N)] uptake in human Skeletal muscle cells at 10^-8 M after 72 hrs by scintillation counter relative to control. The assay is classed as functional. Summed up:
(§4)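 Differentiated human skeletal muscle cells (2 weeks in differentiation medium, until multinucleated syncytia were visible) were exposed for 72 h to test agent at 10−8 to 10−12 M. Cells were then given a 15 min pulse at 37 °C in modified KRB with 0.1% BSA, 0.1 mM glucose, tritiated deoxy-D-glucose and 100 nM insulin. Uptake was stopped with washes in 50 mM glucose, cells were lysed in NaOH, and counts per min were read by scintillation and compared with untreated control.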

For assay [9], the species on record is Homo sapiens. In words: Effect on deoxy-D-glucose 2-[1.2-3H(N)] uptake in human Skeletal muscle cells at 10^-12 to 10^-10 M after 72 hrs by scintillation counter. The class given is functional. Summed up: as §4
The nature of assay [10]: Decrease in glucose-stimulated insulin secretion in rat INS-1E cells at 10^-12 M after 72 hrs in presence of 3.3 mM glucose. On the set-up: scale not given: the % may be the effect or the level left.

For the compound `O=C(/C=C/c1ccc(O)c(O)c1)O[C@@H]1C[C@](O)(C(=O)O)C[C@@H](O)[C@H]1O`, the result in assay [1] was Active.
On to `C[C@@]12CCc3occc3[C@H]1CC[C@@]13C[C@@H](CC[C@H]12)[C@@](O)(CO)C3` [CAFESTOL], for which the Activity in [2] is 12%; in assay [3] it was 12%; in [4], 16%; in assay [5] it was 34%; in assay [6], 68%; in [7] it was 27%. Further, the values for the Activity in assay [8] and in [10] were 8% and 15%, respectively. In [9], the outcome was inactive.
`O=C(O)/C=C/c1ccc(O)c(O)c1` [CAFFEIC ACID]: the Activity in assay [2] is listed as 9%; in assay [3], 18%; in [4], 9%; in assay [5], 16%.
Consider `CN(CCOc1ccc(CC2SC(=O)NC2=O)cc1)c1ccccn1` (stereo not given) [ROSIGLITAZONE], for which, in [8], the Activity is recorded as 7%.

The record behind these values is ChEMBL document CHEMBL3632531, “Cafestol, a Bioactive Substance in Coffee, Stimulates Insulin Secretion and Increases Glucose Uptake in Muscle Cells: Studies in Vitro” (2015).
